B1: tRNA (parent)
chain: GUUCCGUUGGCGUAAUGGUAACGCGUCUCCCUCCUAAGGAGAAGACUGCGGGUUCGAGUCCCGUACGGAACG

Variants at the floor of the assay were thinned out.

Variants of B1 are the subject of this data set. The data set is described as follows: yeast fitness relative to wild type (ratio to wild type); higher = fitter; tRNA-Arg(CCU), competitive growth, 37 C, YPD. In outline: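 Changes in genotype frequencies gave Darwinian fitness relative to wild type. Frequencies were read by 100-nucleotide paired-end sequencing of gene amplicons before and after pooled Saccharomyces cerevisiae strains, carrying tRNA-Arg(CCU) gene variants at the native locus, were competed in YPD at 37°C for 24 hours in six replicates. A genotype was kept only with ≥ 100 starting reads, and estimates < 0.5 were set to 0.5.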
Turning to GUUCCGUUGGCGUUAUGGUAACGCGUCUCCCUCCUAAGGAGAAGACUGCGGGUUCGAGCCCCGUACGGACCG [A14U U59C A70C], the yeast fitness was ≤ 0.5. As for GUUCCGUUGGCACAAUGGUAACGCGUCUCCCUUUUAAGGAGCAGACUGCAGGUUCGAGUCCCGUACGGAACG [G12A U13C C33U C34U A42C G50A], the yeast fitness is ≤ 0.5. On to GUUCCGUUGGCGUAAUGGGAACGCGUCUCCCUCCUAAGGAGAAGACUGCGGGUUCGAGUCCCGUGCGGAACG [U19G A65G], for which the yeast fitness came out at 1.03.

Take GAUCCGCUGGCGUAAUGGUAACGCGUCUCCCUCCUAAGGAACAGACUGCCGGUUCGAGUCCCGUACGGAGCG [U2A U7C G41A A42C G50C A70G]: the yeast fitness was ≤ 0.5.

In the case of GUUCCGUUCGAGUAAUGGUAACGCGUCUCCCUCCUAAGGAGAAGACGGCGGGUUCGAGACCCGUACGGAACG [G9C C11A U47G U59A], the yeast fitness was ≤ 0.5. With GUUCCGUUGCCGUAAAGGUAACGCGUCUCUCUCCUAAGGAGAAGACUGCGGGUUCGAGUCCCGAACGGAACG [G10C U16A C30U U64A] the figure was ≤ 0.5; with GCUCCGUUGGCGUAAUGGUAACGCGUCUUCCUCCUAGGGAGAAGACUGCGGGUUCGAGUCCCGUGCGGAACG [U2C C29U A37G A65G], ≤ 0.5; with GUUCCGUUGGCGUAAUGGUAACGCGUCUCCCACUUAAGGAGAAGACUGCGGGUUCGAGUCUCGUACGGAACG [U32A C34U C61U], 0.54. GUUCCGUUGGCGUAAUGGUAACGCGACUCCGUCCUAAGGAGAAGACUGCGGGUUCGAGUCCCGUACGGAACG [U26A C31G]: the yeast fitness came to 0.942. Then GUUCAGUUGGGGUAAUGGUAACGCGUCUCGCUCCUUAGGAGAAGACUGCGGGUUCGAGUACCGUACGGAACG [C5A C11G C30G A36U C60A], with ≤ 0.5; and GUUCCGUUGGCGUAAUGGUAACGCGUCUCCCUCCUAAGAAGAAGACUGCGGGUUCGAGUCCCGUACGGAUCG [G39A A70U], with 0.915; and GUUCCGUUGGCGUAAUGGUAACGCGUCUUCCUCCUAAGGAGUUGACUGCGGGUUGGAGUCCCGUACGGAACG [C29U A42U A43U C55G], with 0.545. With GUUCCGUUGGCGUAAUGGUAACGCGUCUCCCGGCUAAGGAGAAGACUGCAGGGUCGAGUCCCGUACGGGCCG [U32G C33G G50A U53G A69G A70C] the figure was ≤ 0.5; with GUUCCGUUGCCGUAAUGGUAACGCGUCUUCCUCCUAAGGUGAAGACUGCGGGUUCGAGUCCCGUUCGGAACG [G10C C29U A40U A65U], ≤ 0.5; with GUUUCGUUGGCGUAAUGGUAACGCGUCUCCCUCCUAAGGAGAAGACUCCGGGUUCGAGUCCCGUACGGAUCG [C4U G48C A70U], 0.542. GUUCCGUUGGCGUGAUGGUAACGCGUCUCCCUCCUAAGGUGAAGACUGCGGGUUAGAGUCCCGUACGUAACG [A14G A40U C55A G68U]: the yeast fitness is ≤ 0.5. With GUUCCGUUGGCGUAGUGGUAACGCCUCUCCCUCCUAAGGAGAAGACUGCGGGUUCGAGUCCCGUACGGAACG [A15G G25C] the figure was 0.987; with GUUCCGUUAGCGUAAUGGUAUCGCGUCUCCCUCGUAAGAAGAAGACUGCGGGUUUGAGUCGCGUACGGAACG [G9A A21U C34G G39A C55U C61G], ≤ 0.5; with GUUCUGUUGGCGUAAUGGUAACGCGUCUCCCUCCUAAGGAGAAGACUGAGGGUUCGAGUCCCGUACGGAACG [C5U C49A], 0.78. In the case of GUUCCGUUGGCGUAAUGGUAAGGCGUCUCCCUCCUCAGGAGAAGACUACGGGUUCGAGUCACGUAUGGAACG [C22G A36C G48A C61A C66U], the yeast fitness was ≤ 0.5. For GUUCCGUUGGCGUAUUGGUAACGCGUCUCCCUCGUAAGGAGAAGACUGCGGGUUCGAGUCCCGUACGGAACG [A15U C34G], the yeast fitness is ≤ 0.5. As to GUUCCGUUGGCGUAAUGGUAUCGCCUCUCCCUCCUAGGGAGAGGACUGCGGGUUCGAGUCCCGUGCGGAACG [A21U G25C A37G A43G A65G], the yeast fitness was ≤ 0.5. On to GUUCCGUUGGCGUAUUGGUAACGUGUCUCCCUCCUAAGGUCAAGACUGCGGGUUCGAGUCCCGCACGGAACG [A15U C24U A40U G41C U64C], for which the yeast fitness was 0.647. Then GUUCCGUUGGCGUAAUGGUAAGGCGUCUCCCUCCUAAGGAGACGACUGCGGGUUCGAGUCCCGUACGGAACG [C22G A43C], with 0.708; and GUUCCGUUGGGGUAAUGGUAACGCGUCUCCCUCCUAAGGAGAAGAGUGCGGGUUCGUGUCCCGUACGGAACG [C11G C46G A57U], with 0.624; and GUUCCGUUGGCGCUAUGGUAACGCGUCUCCGUCCUAAGGAGAAGACUGCAGGUUCGAGUCCCGUCCGGAACG [U13C A14U C31G G50A A65C], with 0.531.

With GUUCCGUUCGCGUAAUGGUAACGCGUCUCCCUCCUCAGGAGAAGACUGGGGGUUCGAGUCCCGUGCGGAACG [G9C A36C C49G A65G], the yeast fitness worked out at 0.681.

For GUUCCGUUGGCGUAAUGGUAACGCGUCUCCCUCCUAUGGAGAAGACAGCGGUUUCGAGUCCCGUACGGAACG [A37U U47A G52U], the yeast fitness was ≤ 0.5.

GUUCCGUUGGCGUAAUGGUAACGCGUCUCCCCCCUAAGGUGAAGACUGCGGGUUCGAGUCCCGUACGGAACG [U32C A40U]: the yeast fitness stood at 1.01. On to GUUCCGUUGGCGUAAUGGUACCGCGUCUCCCUCCUAAGGAGAAGACUGCGGGUUCGAGCCCCGUACGGAACG [A21C U59C], for which the yeast fitness came to 0.777.

In the case of GUUCCGAUGGCGUAAUGGUGACGCGUCUCCCUCAUAAGGAGAAAAUUGCGGGUUCGAGUCCCGUACGGACCG [U7A A20G C34A G44A C46U A70C], the yeast fitness was ≤ 0.5. With GUUCCGUUGGCGUAAUGGUAACGCGUCUUCCGCCUAAGGAGAUCACUGCGGGCUCGAGUCCCGUACGGAACG [C29U U32G A43U G44C U53C] the figure was ≤ 0.5. For GUUCCGUUGGCGUGAUGGUAACGCGUCUCCCUCCUAAGGAGAAGACUGCGGGCUCGAGUCCCGUACCGAACG [A14G U53C G67C], the yeast fitness was ≤ 0.5. GUUCCGUUGGCGUAAUGGUAACGCGUCUCCCUCCUAAGGAAAAGACUGCGGGUUCGAGUCCUGUACGGUACG [G41A C62U A69U]: the yeast fitness amounted to 0.619. GUUCCGUUGGCGUAAUGGUAGGGCGUCUCCCUCCUAAGGAGAAGACUGCGGGCUGGAGUCCCGUACGGAACG [A21G C22G U53C C55G]: the yeast fitness came to 0.698. For GUUCCGUUGACGUAAUGGUAACGCGUCUCCCUCCUAAUGAGAAGACUGCGGGUUCGAGUCCCGUACUGAACG [G10A G38U G67U], the yeast fitness is ≤ 0.5. Turning to GUUCCGUUGGAGCAAUGGUAACGCGUAUCCCUCCUAAGGAGAAGACUGCGGGUUCGAGUCCCGUACGGAACG [C11A U13C C27A], the yeast fitness is ≤ 0.5. For the variant GGUCCGUUGGCGGAAUGGUAACGCGUCUCCCUCCUAAGGAGAAGACUGUGGGUUCAAGUCCCGUACGGAGCG [U2G U13G C49U G56A A70G], the yeast fitness was ≤ 0.5.

The values are drawn from the RNAGym collection of RNA variant scans (doi:10.1126/science.aae0568).
